# Source: ChEMBL document CHEMBL2321775, “Synthesis and biological characterization of new aminophosphonates for mitochondrial pH determination by (31)P NMR spectroscopy” (J Med Chem, 2013)
# How the values were obtained:
# [1] = (§1) Cytotoxicity against mouse 3T3 cells assessed as cell viability after 3 hrs by spectrophotometric analysis; format: cell-based, NIH3T3; conditions: 3T3 cells (NIH3T3), read-out: LD50
# Summary of the method: (§2)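 Confluent 3T3 fibroblasts (DMEM, 10% FCS, 37 °C, 5% CO2) were switched to phenol red-free DMEM with 1% glucose and exposed 3 h to compound at 0.01−5 mM final (0.1% DMSO). Cells were then given neutral red (50 μg/mL, 2% FCS MEM) for 2 h and read at 540 nm. LD50 and LD10 were taken from dose−response curves over 3−6 experiments.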
# [2] = system: NIH3T3; assay: as §1; format: cell-based; conditions: nih3t3, 3 h; summary of the method: as §2
# [3] = system: NIH3T3; assay: Cytotoxicity against mouse 3T3 cells assessed as LDH release per mg of protein at LD10 concentration after 1 hr by spectrophotometric analysis; format: cell-based; conditions: nih3t3, 1 h
# Summary of the method: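 LDH released into the supernatant was measured after 1 h with a kit and expressed per mg protein. Total LDH was obtained from a Triton X-100 (1%) lysis control. Means of 3−6 independent experiments.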
# [4] = Toxicity against Chlamydomonas reinhardtii D66 assessed as loss of respiratory activity after 1 hr; conditions: Chlamydomonas reinhardtii D66 cells, read-out: LD50
# Summary of the method: (§3)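 Cell wall-less C. reinhardtii D66 grown in Tris acetate phosphate medium to 1−5 × 10^6 cells/mL at 25 °C. Exposed 1 h at 25 °C to 0.01−1 mM compound (DMSO ≤0.1%), under saturating light for photosynthesis or in the dark for respiration. NaHCO3 added (1 mM), then O2 measured by Clark electrode against DMSO control. LD50 is the concentration giving 50% activity loss.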
# [5] = Dissociation constant, pKa of the compound in Krebs-Henseleit buffer; format: physicochemical
# Summary of the method: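 31P NMR titration at 25 °C in Krebs−Henseleit buffer, with shifts referenced to external phosphoric acid and a D2O capillary as lock. Diethoxyphosphoryl shift plotted against pH (range 1.5−12) and fitted to the Henderson−Hasselbalch equation by nonlinear regression. Three independent titrations per compound, mean ± SEM.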
# [6] = Toxicity against Chlamydomonas reinhardtii D66 assessed as loss of photosynthetic activity after 1 hr; conditions: Chlamydomonas reinhardtii D66 cells, read-out: LD50; summary of the method: as §3
# [7] = system: Liver; assay: Toxicity against Sprague-Dawley rat liver assessed as respiratory control ratio incubated for 1 hr followed by compound washout measured after 10 mins; format: tissue-based
# Summary of the method: (§4)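 Livers perfused at 37 °C with 0.1 mM compound for 1 h, then 10 min cold KH washout. Mitochondria isolated in ice-cold 0.3 M sucrose by differential centrifugation for membrane potential measurement. RCR was taken as respiration with 0.5 mM ADP divided by respiration after ADP phosphorylation ended, in KH2PO4/EDTA/MOPS/MgCl2 with glutamate 20 mM and malate 1 mM, pH 7.2, 37 °C. Mean ± SD.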
# [8] = system: Liver; assay: Toxicity against Sprague-Dawley rat liver assessed as mitochondrial membrane potential incubated for 1 hr followed by compound washout measured after 10 mins; format: tissue-based; summary of the method: as §4
# [9] = system: Liver; assay: Toxicity against Sprague-Dawley rat liver assessed as ATP content incubated for 1 hr followed by compound washout measured after 10 mins; format: tissue-based
# Summary of the method: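 Rat livers perfused at 37 °C with KH buffer containing 0.1 mM compound for 1 h, then washed out for 10 min with cold KH. Organ freeze-clamped in liquid nitrogen and ATP measured enzymatically in perchloric extracts, given as μmol/g. Mean ± SD of 3−9 experiments.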
# [10] = Drug uptake in Sprague-Dawley rat liver mitochondria incubated for 1 hr followed by compound washout measured after 10 mins; format: ADME
# Summary of the method: (§5)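 Sprague−Dawley male rat livers (120−150 g) perfused via the portal vein, non-recirculating, at 37 °C with KH bicarbonate buffer (95% O2/5% CO2, pH 7.35) at 3 mL/min/g. After 30 min equilibration, 0.1 mM compound was given for 1 h, followed by a 10 min ice-cold KH washout. Liver homogenised in 0.25 M sucrose/10 mM HEPES pH 7.5; cytosol and mitochondria separated by differential centrifugation and levels reported as μmol/g. 3−9 experiments, mean ± SD.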
# [11] = Drug uptake in Sprague-Dawley rat liver cytosol incubated for 1 hr followed by compound washout measured after 10 mins; format: ADME, tissue-based; summary of the method: as §5
# [12] = system: Liver; assay: Metabolic stability in Sprague-Dawley rat liver incubated for 1 hr followed by compound washout measured after 10 mins by 31P-NMR analysis; format: ADME, tissue-based
# [13] = Drug uptake in Sprague-Dawley rat liver cytosol incubated for 1 hr followed by compound washout measured after 10 mins by 31P-NMR analysis; format: ADME, tissue-based; summary of the method: as §5
# [14] = Drug uptake in Sprague-Dawley rat liver mitochondria incubated for 1 hr followed by compound washout measured after 10 mins by 31P-NMR analysis; format: ADME; summary of the method: as §5
compound,measurement,setting,value
CCOP(=O)(OCC)C(NCCCC[P+](c1ccccc1)(c1ccccc1)c1ccccc1)C(C)C.[Br-] (racemic),CC50 at 3 h,[1],600 µM
same,LD10,[2],0.3 mM
same,Activity,[3],10.7 IU
same,LC50 at 1 h,[4],150 µM
same,pKa,[5],5.47
same,LC50 at 1 h,[6],250 µM
CCOP(=O)(OCC)C1(C)CCCN1 (stereo not drawn),LD10,[2],78 mM
same,Activity,[3],13.1 IU
same,LC50 at 1 h,[4],> 1000 µM
same,pKa,[5],7.01
same,LC50 at 1 h,[6],> 1000 µM
CCOP(=O)(OCC)C(NCCCCCC[P+](c1ccccc1)(c1ccccc1)c1ccccc1)C(C)C.[Br-] (racemic),CC50 at 3 h,[1],500 µM
same,LD10,[2],0.2 mM
same,Activity,[3],15.9 IU
same,LC50 at 1 h,[4],130 µM
same,pKa,[5],5.99
same,LC50 at 1 h,[6],130 µM
CC(C)(C)/[N+]([O-])=C/c1ccccc1,Ratio,[7],5.5
same,Activity,[8],178.9 mV
same,Activity,[9],2.11 µmol/g
same,Drug uptake,[10],< 0.05 µmol/g
same,Drug uptake,[11],0.88 µmol/g
same,CC50 at 3 h,[1],7200 µM
same,LD10,[2],4.1 mM
same,Activity,[3],14.2 IU
same,LC50 at 1 h,[4],> 500 µM
same,LC50 at 1 h,[6],> 500 µM
CCOP(=O)(OCC)C(C)(CCC[P+](c1ccccc1)(c1ccccc1)c1ccccc1)NCC(C)C.[Br-] (racemic),CC50 at 3 h,[1],700 µM
same,LD10,[2],0.5 mM
same,Activity,[3],12.9 IU
same,LC50 at 1 h,[4],300 µM
same,pKa,[5],5.39
same,LC50 at 1 h,[6],300 µM
CCOP(=O)(OCC)C(NCCCCCCCC[P+](c1ccccc1)(c1ccccc1)c1ccccc1)C(C)C.[Br-] (racemic),CC50 at 3 h,[1],300 µM
same,LD10,[2],0.05 mM
same,Activity,[3],49.4 IU
same,LC50 at 1 h,[4],25 µM
same,pKa,[5],6.23
same,LC50 at 1 h,[6],25 µM
CCCNC(C)(C)P(=O)(OCC)OCC,Ratio,[7],5.9
same,Activity,[8],181.3 mV
same,Activity,[9],2.33 µmol/g
same,Drug uptake,[10],< 0.05 µmol/g
same,Drug uptake,[11],0.56 µmol/g
same,LD10,[2],76 mM
same,Activity,[3],11.9 IU
same,pKa,[5],6.99
CCOP(=O)(OCC)C(NCCCCCCCCCCCC[P+](c1ccccc1)(c1ccccc1)c1ccccc1)C(C)C.[Br-] (racemic),CC50 at 3 h,[1],20 µM
same,LD10,[2],0.01 mM
same,Activity,[3],52.7 IU
same,LC50 at 1 h,[4],< 10 µM
same,pKa,[5],6.38
same,LC50 at 1 h,[6],< 10 µM
CCOP(=O)(OCC)C(C)(N)CCC[P+](c1ccccc1)(c1ccccc1)c1ccccc1 (racemic),pKa,[5],5.13
CCOP(=O)(OCC)C(C)(C)NCCCC[P+](c1ccccc1)(c1ccccc1)c1ccccc1.[Br-],CC50 at 3 h,[1],700 µM
same,LD10,[2],0.4 mM
same,Activity,[3],10.2 IU
same,LC50 at 1 h,[4],400 µM
same,pKa,[5],5.9
same,LC50 at 1 h,[6],500 µM
CCOP(=O)(OCC)C(C)(C)NCCCCCC[P+](c1ccccc1)(c1ccccc1)c1ccccc1.[Br-],Ratio,[7],5.7
same,Activity,[8],174.2 mV
same,Activity,[9],2.29 µmol/g
same,Drug uptake,[10],1.55 µmol/g
same,Drug uptake,[11],0.93 µmol/g
same,CC50 at 3 h,[1],600 µM
same,LD10,[2],0.2 mM
same,Activity,[3],14.9 IU
same,LC50 at 1 h,[4],100 µM
same,pKa,[5],6.53
same,LC50 at 1 h,[6],250 µM
CC(C)(C)/[N+]([O-])=C/c1ccc(OCCCC[P+](c2ccccc2)(c2ccccc2)c2ccccc2)cc1.[Br-],Stability,[12],Stable
same,Drug uptake,[13],Not Active
same,Drug uptake,[14],Active
same,Ratio,[7],4.7
same,Activity,[8],170.7 mV
same,Activity,[9],1.95 µmol/g
same,Drug uptake,[10],1.95 µmol/g
same,Drug uptake,[11],0.12 µmol/g
same,CC50 at 3 h,[1],200 µM
same,LD10,[2],0.05 mM
same,Activity,[3],49.7 IU
same,LC50 at 1 h,[4],50 µM
same,LC50 at 1 h,[6],100 µM
CCOP(=O)(OCC)C(NCCCCCC[P+](c1ccccc1)(c1ccccc1)c1ccccc1)C(C)(C)C.[Br-] (racemic),CC50 at 3 h,[1],300 µM
same,LD10,[2],0.2 mM
same,Activity,[3],16.7 IU
same,pKa,[5],5.63
CCOP(=O)(OCC)C(C)(C)NCCCCCCCCCCCC[P+](c1ccccc1)(c1ccccc1)c1ccccc1.[Br-],CC50 at 3 h,[1],100 µM
same,LD10,[2],0.05 mM
same,Activity,[3],44.7 IU
same,LC50 at 1 h,[4],< 25 µM
same,pKa,[5],6.85
same,LC50 at 1 h,[6],< 25 µM
CCOP(=O)(OCC)C(C)(C)NCCCCCCCC[P+](c1ccccc1)(c1ccccc1)c1ccccc1.[Br-],Stability,[12],Stable
same,Drug uptake,[13],Active
same,Drug uptake,[14],Active
same,Ratio,[7],5.2
same,Activity,[8],171.9 mV
same,Activity,[9],2.08 µmol/g
same,Drug uptake,[10],1.32 µmol/g
same,Drug uptake,[11],0.64 µmol/g
same,CC50 at 3 h,[1],300 µM
same,LD10,[2],0.15 mM
same,Activity,[3],17.7 IU
same,LC50 at 1 h,[4],75 µM
same,pKa,[5],6.94
same,LC50 at 1 h,[6],100 µM
